Reference: ChEMBL document CHEMBL2086239, “Synthesis and biological evaluation of combretastatin-amidobenzothiazole conjugates as potential anticancer agents” (Eur J Med Chem, 2012)
The source made the active and inactive calls. The rule behind the calls is not given here.

Tests used:
[1] = system: A549; test: Cytotoxicity against human A549 cells assessed as inhibition of cell growth at 10 uM after 48 hrs by SRB assay relative to control; type: functional; details: for inhibition of growth at 10 µM: A549, 48 h, read-out: GI
Summary of the method: (§1)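 SRB protein assay in DMEM with 10% FBS at 37 °C, 5% CO2, 100% relative humidity. Cells seeded in 96-well plates, incubated 24 h, then exposed to drug at 10 µM for 48 h and processed per standard protocol. Absorbance read at 560 nm; growth percentage calculated for test wells relative to control wells.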

[2] = system: THP-1; test: Cytotoxicity against human THP1 cells after 48 hrs assessed as inhibition of cell growth at 10 uM after 48 hrs by SRB assay relative to control; type: functional; details: THP-1, 48 h, read-out: GI; summary of the method: as §1
[3] = system: IMR-32; test: Cytotoxicity against human IMR32 cells after 48 hrs assessed as inhibition of cell growth at 10 uM after 48 hrs by SRB assay relative to control; type: functional; details: IMR-32, 48 h, read-out: GI; summary of the method: as §1
[4] = system: MCF7; test: Cytotoxicity against human MCF7 cells after 48 hrs assessed as inhibition of cell growth at 10 uM after 48 hrs by SRB assay relative to control; type: functional; details: MCF7, 48 h, read-out: GI; summary of the method: as §1
[5] = system: RPMI-8226; test: Growth inhibition of human RPMI8226 cells after 48 hrs by SRB assay; type: functional; details: RPMI-8226, 48 h
Summary of the method: (§2)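 NCI 60-cell-line screen: after preliminary screening, tested at five dose concentrations on 59 human tumour lines covering leukemia, lung, colon, CNS, melanoma, ovarian, renal, prostate and breast.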

[6] = system: EKVX; test: Growth inhibition of human EKVX cells after 48 hrs by SRB assay; type: functional; summary of the method: as §2
[7] = system: HOP-62; test: Growth inhibition of human HOP62 cells after 48 hrs by SRB assay; type: functional; details: HOP-62, 48 h; summary of the method: as §2
[8] = system: HOP-92; test: Growth inhibition of human HOP92 cells after 48 hrs by SRB assay; type: functional; details: HOP-92, 48 h; summary of the method: as §2
[9] = system: NCI-H226; test: Growth inhibition of human NCI-H226 cells after 48 hrs by SRB assay; type: functional; details: NCI-H226, 48 h; summary of the method: as §2
[10] = system: NCI-H522; test: Growth inhibition of human NCI-H522 cells after 48 hrs by SRB assay; type: functional; details: NCI-H522, 48 h; summary of the method: as §2
[11] = system: COLO 205; test: Growth inhibition of human COLO205 cells after 48 hrs by SRB assay; type: functional; details: COLO 205, 48 h; summary of the method: as §2
[12] = system: HCC 2998; test: Growth inhibition of human HCC2998 cells after 48 hrs by SRB assay; type: functional; summary of the method: as §2
[13] = system: HCT-116; test: Growth inhibition of human HCT116 cells after 48 hrs by SRB assay; type: functional; details: HCT-116, 48 h; summary of the method: as §2
[14] = system: SF-539; test: Growth inhibition of human SF539 cells after 48 hrs by SRB assay; type: functional; details: SF-539, 48 h
Summary of the method: (§3)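 NCI 60-cell-line panel, five-dose testing after preliminary screen; sulforhodamine B protein assay in DMEM with 10% FBS, 37 °C, 5% CO2, 100% humidity. Cells seeded and incubated 24 h before compound addition, then exposed 48 h. Absorbance read at 560 nm; growth percentage relative to control wells; GI50 taken as concentration giving 50% growth inhibition.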

[15] = system: U-251; test: Growth inhibition of human U251cells after 48 hrs by SRB assay; type: functional; details: U-251, 48 h; summary of the method: as §3
[16] = system: M14; test: Growth inhibition of human M14 cells after 48 hrs by SRB assay; type: functional; details: M14, 48 h; summary of the method: as §2
[17] = system: SK-MEL-2; test: Growth inhibition of human SK-MEL-2 cells after 48 hrs by SRB assay; type: functional; details: SK-MEL-2, 48 h; summary of the method: as §3
[18] = system: SK-MEL-28; test: Growth inhibition of human SK-MEL-28 cells after 48 hrs by SRB assay; type: functional; summary of the method: as §3
[19] = system: UACC-257; test: Growth inhibition of human UACC257 cells after 48 hrs by SRB assay; type: functional; summary of the method: as §3
[20] = system: OVCAR-3; test: Growth inhibition of human OVCAR3 cells after 48 hrs by SRB assay; type: functional; details: OVCAR-3, 48 h; summary of the method: as §2
[21] = system: NCI/ADR-RES; test: Growth inhibition of human NCI/ADR-RES cells after 48 hrs by SRB assay; type: functional; summary of the method: as §2
[22] = system: ACHN; test: Growth inhibition of human ACHN cells after 48 hrs by SRB assay; type: functional; summary of the method: as §2
[23] = system: TK-10; test: Growth inhibition of human TK10 cells after 48 hrs by SRB assay; type: functional; details: TK-10, 48 h; summary of the method: as §3
[24] = system: UO-31; test: Growth inhibition of human UO31 cells after 48 hrs by SRB assay; type: functional; details: UO-31, 48 h; summary of the method: as §3
[25] = system: MCF7; test: Growth inhibition of human MCF7 cells after 48 hrs by SRB assay; type: functional; details: MCF7, 48 h; summary of the method: as §2
[26] = system: BT-549; test: Growth inhibition of human BT549 cells after 48 hrs by SRB assay; type: functional; details: BT-549, 48 h; summary of the method: as §2
[27] = Inhibition of tubulin polymerization after 30 mins to 1 hr by spectrophotometry
Summary of the method: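 This was a kit-based tubulin polymerization assay. Kit tubulin in G-PEM buffer was incubated with compounds, and polymerization was followed as optical density at 340 nm for 30 min to 1 h. Inhibition was read as a decrease in OD. Nocodazole and paclitaxel were run as reference destabilizer and stabilizer.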

[28] = system: MCF7; test: Cytotoxicity against human MCF7 cells at 4 uM after 24 hrs by MTT assay; type: functional, cell-based
Summary of the method: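 MCF-7 cells grown in DMEM with 10% fetal calf serum, penicillin and streptomycin at 37 °C, 5% CO2. Seeded at 10,000 cells/well, incubated overnight, then treated 24 h at 4 µM. Medium replaced with fresh medium plus MTT dye, incubated 2 h at 37 °C. Absorbance read at 570 nm; O.D. taken as viability versus untreated control.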

Structure (SMILES)	inhibition of growth at 10 µM [2] [%]	inhibition of growth at 10 µM [3] [%]	inhibition of growth at 10 µM [4] [%]	GI50 [5] [µM]	GI50 [6] [µM]	GI50 [7] [µM]	GI50 [8] [µM]	GI50 [9] [µM]	GI50 [10] [µM]	GI50 [11] [µM]	GI50 [13] [µM]	GI50 [14] [µM]	GI50 [15] [µM]	GI50 [16] [µM]	GI50 [17] [µM]	GI50 [20] [µM]	GI50 [21] [µM]	GI50 [22] [µM]	GI50 [23] [µM]	GI50 [24] [µM]	also measured
COc1ccc(/C=C\c2cc(OC)c(OC)c(OC)c2)cc1OCC(=O)Nc1nc2ccc(C(F)(F)F)cc2s1	29	23	62	5.48	6.25	5.22	2.88	3.17	2.89	17.1	3.29	2.66	3.67	3.58	3.98	2.11	2.12	4.82	7.03	3.59	inhibition of growth at 10 µM [1]: 30%; GI50 ([12]; HCC 2998, 48 h): 4.23 µM; GI50 ([18]; SK-MEL-28, 48 h): 3 µM; GI50 ([19]; UACC-257, 48 h): 40 µM; GI50 [25]: 3.16 µM; GI50 [26]: 5.23 µM
COc1ccc(/C=C\c2cc(OC)c(OC)c(OC)c2)cc1OCC(=O)Nc1ccc2nc(C)sc2c1	59	62	52	1.98	4.05	3.09	2.38	2.75	2.28	4.4	3.57	2.56	3.59	3.38	3.15	6.32	2.36	3.12	4.21	2.41	growth inhibition (GI) [1]: inactive; GI50 ([12]; HCC 2998, 48 h): 6.9 µM; GI50 ([18]; SK-MEL-28, 48 h): 3.22 µM; GI50 ([19]; UACC-257, 48 h): 1.73 µM; GI50 [25]: 0.74 µM; GI50 [26]: 3.05 µM
COc1ccc2nc(NC(=O)COc3cc(/C=C\c4cc(OC)c(OC)c(OC)c4)ccc3OC)sc2c1	72	73	53	5.43	5.11	23	6.28	4.51	3.09	3.89	3.7	2.84	4	4.33	4.07	2.17	2.3	7.77	7.54	4.31	inhibition of growth at 10 µM [1]: 45%; GI50 ([12]; HCC 2998, 48 h): 7.34 µM; GI50 ([18]; SK-MEL-28, 48 h): 4.41 µM; GI50 ([19]; UACC-257, 48 h): 63 µM; GI50 [25]: 2.88 µM; GI50 [26]: 21.2 µM
COc1ccc(/C=C\c2cc(OC)c(OC)c(OC)c2)cc1O [COMBRETASTATIN A4]	87	89	71	0.003	0.079	0.002	0.002	0.003	0.001	0.1	0.003	0.002	0.007	0.002	0.003	0.001	0.001	0.006	0.1	0.019	inhibition of growth at 10 µM [1]: 55%; GI50 ([12]; HCC 2998, 48 h): 0.063 µM; GI50 ([18]; SK-MEL-28, 48 h): 0.007 µM; GI50 ([19]; UACC-257, 48 h): 0.003 µM; GI50 [25]: 0.005 µM; GI50 [26]: 10 µM; inhibition [27]: Active
COc1ccc(/C=C\c2cc(OC)c(OC)c(OC)c2)cc1OCC(=O)Nc1nc2ccc(F)cc2s1	54	77	56	6.36	5.72	5.7	5.73	5.6	2.92	7.78	4.48	4.51	4.33	6.82	8.46	9.99	2.55	3.33	9.89	2.56	inhibition of growth at 10 µM [1]: 44%; GI50 [12]: inactive; GI50 [18]: inactive; GI50 ([19]; UACC-257, 48 h): 8.69 µM; GI50 [25]: 2.3 µM; GI50 [26]: 16.7 µM; Activity [28]: Active
COc1ccc(/C=C\c2cc(OC)c(OC)c(OC)c2)cc1OCC(=O)Nc1nc2ccc(OC(F)(F)F)cc2s1	66	44	59	5.83	7.89	7.09	2.74	4.3	3.16	43.3	3.92	2.28	3.37	4.36	3.29	3.37	2.7	8.31	18.6	4.37	inhibition of growth at 10 µM [1]: 40%; GI50 ([12]; HCC 2998, 48 h): 17.1 µM; GI50 ([18]; SK-MEL-28, 48 h): 4.57 µM; GI50 [19]: inactive; GI50 [25]: 2.89 µM; GI50 [26]: 10.5 µM
